Reference: article PMC9817006 (Journal of psychopharmacology (Oxford, England), 2022)
Where two headings read alike, the source gives them in different places.

What was measured:
[1] = system: C57BL/6J mice; β2 and α6 WT and KO mice; test: Formalin test; assay type: in vivo
β3α4β2α6β2 nAChR = β3α4β2α6β2 nAChR (Homo sapiens, UniProt P17787+P43681+Q15825); test: Two-electrode voltage clamp in Xenopus oocytes, α6-containing concatemer; assay type: cell-based
Procedure, shortened: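 α6-containing receptor expressed in Xenopus oocytes as a five-subunit human β3α4β2α6β2 concatemer cRNA. Voltage clamp at −60 mV, 24°C, in Ringer's (pH 7.2, 1 μM atropine). Test compound applied 12 s at varying concentrations, 181 s washout. Peak current and net charge referenced to same-cell 30 μM ACh controls and rescaled to ACh maximum from other experiments; ≥4 oocytes.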

rats = settings: ref Freitas et al., 2016; cited from earlier work
[2] = system: C57BL/6J mice; β2 WT and KO mice; test: Body temperature; assay type: in vivo; settings: 0.5 mg/kg s.c.
Procedure, shortened: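 Mixed-sex β2 WT and KO mice on a C57BL/6J background, 8/group, given saline or test compound 0.5 mg/kg s.c. Rectal temperature read by thermistor probe inserted 24 mm, just before and at set times after injection. Change from pre-treatment reading computed per mouse; room temperature 21–24°C.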

[3] = molecular target: high sensitivity α4(2)β2(3) nAChR (Homo sapiens, UniProt P17787+P43681); test: Two-electrode voltage clamp in Xenopus oocytes, HS α4β2; assay type: cell-based
Sequence of high sensitivity α4(2)β2(3) nAChR (P17787 26-502): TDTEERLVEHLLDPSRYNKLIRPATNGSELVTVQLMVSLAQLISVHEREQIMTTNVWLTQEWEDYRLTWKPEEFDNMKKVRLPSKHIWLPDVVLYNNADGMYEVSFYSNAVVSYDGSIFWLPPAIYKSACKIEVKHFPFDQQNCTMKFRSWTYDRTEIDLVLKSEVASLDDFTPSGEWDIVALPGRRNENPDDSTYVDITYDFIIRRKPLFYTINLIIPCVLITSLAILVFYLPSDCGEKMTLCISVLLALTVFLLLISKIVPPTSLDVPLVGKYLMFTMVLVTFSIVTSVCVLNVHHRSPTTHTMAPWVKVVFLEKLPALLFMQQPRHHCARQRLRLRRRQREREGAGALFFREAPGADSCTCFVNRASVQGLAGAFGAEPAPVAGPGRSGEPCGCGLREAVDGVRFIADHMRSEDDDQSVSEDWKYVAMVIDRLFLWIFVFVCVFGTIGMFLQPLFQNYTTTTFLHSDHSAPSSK
Sequence of high sensitivity α4(2)β2(3) nAChR (P43681 29-627 limits assumed): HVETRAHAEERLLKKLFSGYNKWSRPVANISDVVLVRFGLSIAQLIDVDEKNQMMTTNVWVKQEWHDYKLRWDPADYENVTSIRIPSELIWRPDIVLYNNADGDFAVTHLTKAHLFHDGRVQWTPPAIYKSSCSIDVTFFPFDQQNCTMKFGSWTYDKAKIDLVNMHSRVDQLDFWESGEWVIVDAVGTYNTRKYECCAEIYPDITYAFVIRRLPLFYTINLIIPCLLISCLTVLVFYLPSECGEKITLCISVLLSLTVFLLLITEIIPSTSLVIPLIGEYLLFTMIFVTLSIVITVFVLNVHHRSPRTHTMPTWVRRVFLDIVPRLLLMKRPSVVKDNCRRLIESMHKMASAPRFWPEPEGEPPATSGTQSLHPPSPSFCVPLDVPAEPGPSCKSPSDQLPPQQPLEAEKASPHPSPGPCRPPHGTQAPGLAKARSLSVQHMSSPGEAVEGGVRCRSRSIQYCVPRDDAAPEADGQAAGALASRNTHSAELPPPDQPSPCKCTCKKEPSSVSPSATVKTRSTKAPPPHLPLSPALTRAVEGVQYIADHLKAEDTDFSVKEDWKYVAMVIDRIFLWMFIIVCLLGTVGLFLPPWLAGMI
Sequence of high sensitivity α4(2)β2(3) nAChR (P17787 26-502): as the sequence (P17787 26-502) above
Procedure, shortened: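 Human HS α4β2 nAChR from in vitro–transcribed cRNA in Xenopus oocytes. Two-electrode clamp at −60 mV, 24°C, in Ringer's (pH 7.2, 1 μM atropine) perfused at 2 ml/min. Test compound over a concentration range as 12 s applications with 181 s washout. Peak current and net charge taken relative to same-cell 10 μM ACh controls, then scaled to ACh maximum from separate experiments; ≥4 oocytes.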

[4] = molecular target: low sensitivity α4(3)β2(2) nAChR (Homo sapiens, UniProt P17787+P43681); test: Two-electrode voltage clamp in Xenopus oocytes, LS α4β2; assay type: cell-based
Sequence of low sensitivity α4(3)β2(2) nAChR (P17787 26-502): as above
Sequence of low sensitivity α4(3)β2(2) nAChR (P43681 29-627 limits assumed): as the sequence (P43681 29-627 limits assumed) above
Sequence of low sensitivity α4(3)β2(2) nAChR (P43681 29-627 limits assumed): as above
Procedure, shortened: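 LS α4β2 nAChR (human, cRNA in Xenopus oocytes) clamped at −60 mV, 24°C, with Ringer's (pH 7.2, 1 μM atropine) at 2 ml/min. Varying test compound concentrations applied for 12 s, then 181 s washout. Peak currents and net charge normalized to same-cell 100 μM ACh controls, then adjusted to ACh maximum determined separately; at least four oocytes.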

[5] = system: C57BL/6J mice; β2 and α6 WT and KO mice; test: Conditioned place preference; assay type: in vivo
Procedure, shortened: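 Three-chamber place conditioning in β2 and α6 WT and KO mice (C57BL/6J background, 8–10/group). Day 1: 5 min confinement to the middle chamber, then 15 min free access. Test compound (0.05 mg/kg s.c.) or vehicle given over three conditioning days, sessions 4 h apart, paired chamber randomized. Day 5: drug-free 15 min test. Score = drug-paired-side time on test day minus baseline.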

[6] = system: C57BL/6J mice; β2 WT and KO mice; test: Locomotor activity; assay type: in vivo
Procedure, shortened: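 Saline or test compound was given s.c. 15 min before mice entered photocell cages with two banks of eight beams. Beam interruptions were counted over 30 min. β2 WT and KO mice (8/group) received 0.5 mg/kg. For repeated dosing, mice (12/group) received saline or 0.01, 0.1, 0.5 or 1 mg/kg daily for 5 days, had 2 days without injection, and were challenged on day 8.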

ICR mice = test: Tail-flick test; assay type: in vivo
Procedure, shortened: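 ICR mice (6/group) injected s.c. with test compound (0.001, 0.01, 0.1, 0.5 mg/kg) or saline; tail-flick latency tested at 5, 10, 15, 30, 60 and 120 min. Pre-treatment control latency 2–4 sec; 10 sec cutoff. %MPE = (test−control)/(10−control)×100.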

C57BL/6J mice = test: Hot-plate test; assay type: in vivo; settings: 0.5 mg/kg s.c., 5-120 min
Procedure, shortened: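 Hot plate held at 55.0 °C, with mice confined in a 10 cm glass cylinder. Two control latencies were taken at least 10 min apart. Latency was scored at a jump or at licking of the front or hind paws. Mice (n=6/group) received saline or test compound 0.5 mg/kg s.c. and were tested at 5, 10, 15, 30, 60 and 120 min. %MPE = ((test−control)/(40−control)) × 100.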

[7] = C57BL/6J mice, 0.5 mg/kg s.c., pretreatment 5, 15, 30, 60 min
[8] = α6 WT and KO mice, 0.5 mg/kg s.c., 15 min pretreatment
[9] = β2 WT mice, 0.5 mg/kg s.c., 15 min pretreatment
[10] = β3α4β2α6β2, normalized to the maximum ACh responses
[11] = α4(2)β2(3), normalized to the maximum ACh responses
[12] = α4(3)β2(2), normalized to the maximum ACh responses

Sequence of β3α4β2α6β2 nAChR (P43681 29-627 limits assumed): as above
Sequence of β3α4β2α6β2 nAChR (P17787 26-502): as the sequence (P17787 26-502) above
Sequence of β3α4β2α6β2 nAChR (Q15825 26-494): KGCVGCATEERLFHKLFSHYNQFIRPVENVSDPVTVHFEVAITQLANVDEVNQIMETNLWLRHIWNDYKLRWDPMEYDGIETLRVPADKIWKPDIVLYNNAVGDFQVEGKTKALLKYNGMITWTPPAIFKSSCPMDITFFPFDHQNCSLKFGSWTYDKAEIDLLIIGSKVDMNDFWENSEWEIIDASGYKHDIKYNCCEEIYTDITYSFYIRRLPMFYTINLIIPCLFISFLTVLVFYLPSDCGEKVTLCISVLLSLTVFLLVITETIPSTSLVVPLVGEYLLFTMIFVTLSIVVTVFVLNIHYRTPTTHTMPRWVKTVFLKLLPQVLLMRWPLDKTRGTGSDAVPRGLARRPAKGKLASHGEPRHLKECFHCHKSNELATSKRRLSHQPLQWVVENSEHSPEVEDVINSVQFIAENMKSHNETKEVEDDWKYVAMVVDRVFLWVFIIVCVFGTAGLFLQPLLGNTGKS
Sequence of β3α4β2α6β2 nAChR (P17787 26-502): as the sequence (P17787 26-502) above

Ic1cncc(OC[C@@H]2CCN2)c1 [5IA, 5-Iodo-A-85380]
Paw licking, formalin test phase I, time course (in words) [1, 7]: significant effects of 5IA treatment at 5, 15, 30, and 60 min in phase I
Paw licking, formalin test phase II, time course (in words) [1, 7]: significant differences observed at only 5 and 15 minutes
Paw licking, formalin test, dose-response (in words) ([1]; C57BL/6J mice, 0.01, 0.1, 0.5 mg/kg s.c., 15 min pretreatment, vs vehicle): significant attenuation of paw licking responses at 0.1 and 0.5 mg/kg
Paw licking, formalin test phase I (in words) [1, 8]: completely blocked the paw licking behavior in both α6 WT and KO mice in phase I
Paw licking, formalin test phase II (in words) [1, 8]: only partially inhibited it in phase II
Paw licking, formalin test phase I (in words) [1, 9]: significantly attenuated paw licking time in phase I
Paw licking, formalin test phase II (in words) [1, 9]: partially decreased paw licking time in phase II
EC50 (β3α4β2α6β2 nAChR; read-out: Net Charge EC50, β3α4β2α6β2): 19 ± 0.4 nM
EC50 (β3α4β2α6β2 nAChR; read-out: Peak Currents EC50, β3α4β2α6β2): 11 ± 0.01 nM
Efficacy (in words) (β3α4β2α6β2 nAChR; α6-containing subtypes): intermediate efficacy
Net Charge Imax (β3α4β2α6β2 nAChR; [10]): 0.76 ± 0.01
Peak Currents Imax (β3α4β2α6β2 nAChR; [10]): 0.78 ± 0.1
Intracranial self-stimulation (ICSS) (in words) (rats): dose-dependently produced facilitated intracranial self-stimulation (ICSS)
Body temperature, time course (in words) ([2]; C57BL/6J mice, vs vehicle): significant reductions in body temperature in comparison to their vehicle controls at 15-, 30- and 60-min
Hypothermic effect in β2 KO vs WT mice (in words) ([2]; β2 WT and KO mice): significantly abolished in β2 KO mice
Effect on current duration (in words) ([3]; HS α4β2 receptors): prolonged the currents
Efficacy (in words) ([3]; high sensitivity α4(2)β2(3)): full agonist
EC50 ([3]; read-out: Net Charge EC50, α4(2)β2(3)): 62 ± 11 nM
EC50 ([3]; read-out: Peak Currents EC50, α4(2)β2(3)): 42 ± 2 nM
Net Charge Imax [3, 11]: 3.0 ± 0.18
Peak Currents Imax [3, 11]: 1.3 ± 0.02
Efficacy (in words) ([4]; low sensitivity α4(3)β2(2)): very low efficacy
EC50 ([4]; read-out: Net Charge EC50, α4(3)β2(2)): 25 ± 14 nM
EC50 ([4]; read-out: Peak Currents EC50, α4(3)β2(2)): 37 ± 6.3 nM
Net Charge Imax [4, 12]: 0.22 ± 0.04
Peak Currents Imax [4, 12]: 0.22 ± 0.1
Conditioned place preference, dose-response (in words) ([5]; C57BL/6J mice, 0.01, 0.05, 0.1, 0.5 or 1 mg/kg s.c.): significant 5IA induced-CPP at 0.05 and 0.1 mg/kg, but not at 0.01, 0.5, and 1 mg/kg
Conditioned place preference, α6 WT vs KO (in words) ([5]; α6 WT and KO mice, 0.05 mg/kg s.c.): no significant difference in 5IA-induced CPP between α6 WT and KO mice
Conditioned place preference (in words) ([5]; β2 KO mice, 0.05 mg/kg s.c.): significantly abolished in β2 KO mice
Conditioned place preference (in words) ([5]; β2 WT mice, 0.05 mg/kg s.c.): significant CPP in comparison to their vehicle counterparts
Locomotion after repeated injection, low dose (in words) ([6]; C57BL/6J mice, 0.01 mg/kg s.c. for 5 days, vs vehicle): stimulant effects on locomotion at days 3 and 5
Locomotion after repeated injection, higher doses (in words) ([6]; C57BL/6J mice, 0.5 and 1 mg/kg s.c. for 5 days, days 1 and 2, vs vehicle): depressive effects at higher doses (0.5 and 1 mg/kg)
Tolerance to locomotor depressant effects (in words) ([6]; C57BL/6J mice, repeated injection of higher doses): Tolerance to the depressant effects of higher doses of 5IA developed progressively after day 2
Attenuation of locomotion in β2 WT vs KO mice (in words) ([6]; β2 WT and KO mice, 0.5 mg/kg s.c.): this effect was only observed in β2 WT mice and not in β2 KO mice
Antinociceptive response, tail-flick test (ICR mice; 0.001 mg/kg s.c., 5 min after injection): 2 ± 2 % MPE
Antinociceptive response, tail-flick test (ICR mice; 0.001 mg/kg s.c., 10 min after injection): 3 ± 1 % MPE
Antinociceptive response, tail-flick test (ICR mice; 0.001 mg/kg s.c., 15 min after injection): 3 ± 2 % MPE
Antinociceptive response, tail-flick test (ICR mice; 0.001 mg/kg s.c., 30 min after injection): 0 ± 0 % MPE
Antinociceptive response, tail-flick test (ICR mice; 0.001 mg/kg s.c., 60 min after injection): 1 ± 1 % MPE
Antinociceptive response, tail-flick test (ICR mice; 0.001 mg/kg s.c., 120 min after injection): 4 ± 2 % MPE
Antinociceptive response, tail-flick test (ICR mice; 0.01 mg/kg s.c., 5 min after injection): 1 ± 1 % MPE
Antinociceptive response, tail-flick test (ICR mice; 0.01 mg/kg s.c., 10 min after injection): 2 ± 1 % MPE
Antinociceptive response, tail-flick test (ICR mice; 0.01 mg/kg s.c., 15 min after injection): 2 ± 1 % MPE
Antinociceptive response, tail-flick test (ICR mice; 0.01 mg/kg s.c., 30 min after injection): 2 ± 2 % MPE
Antinociceptive response, tail-flick test (ICR mice; 0.01 mg/kg s.c., 60 min after injection): 1 ± 1 % MPE
Antinociceptive response, tail-flick test (ICR mice; 0.01 mg/kg s.c., 120 min after injection): 1 ± 1 % MPE
Antinociceptive response, tail-flick test (ICR mice; 0.1 mg/kg s.c., 5 min after injection): 0 ± 0 % MPE
Antinociceptive response, tail-flick test (ICR mice; 0.1 mg/kg s.c., 10 min after injection): 3 ± 1 % MPE
Antinociceptive response, tail-flick test (ICR mice; 0.1 mg/kg s.c., 15 min after injection): 3 ± 1 % MPE
Antinociceptive response, tail-flick test (ICR mice; 0.1 mg/kg s.c., 30 min after injection): 6 ± 4 % MPE
Antinociceptive response, tail-flick test (ICR mice; 0.1 mg/kg s.c., 60 min after injection): 3 ± 2 % MPE
Antinociceptive response, tail-flick test (ICR mice; 0.1 mg/kg s.c., 120 min after injection): 5 ± 2 % MPE
Antinociceptive response, tail-flick test (ICR mice; 0.5 mg/kg s.c., 5 min after injection): 10 ± 4 % MPE
Antinociceptive response, tail-flick test (ICR mice; 0.5 mg/kg s.c., 10 min after injection): 4 ± 3 % MPE
Antinociceptive response, tail-flick test (ICR mice; 0.5 mg/kg s.c., 15 min after injection): 11 ± 4 % MPE
Antinociceptive response, tail-flick test (ICR mice; 0.5 mg/kg s.c., 30 min after injection): 7 ± 4 % MPE
Antinociceptive response, tail-flick test (ICR mice; 0.5 mg/kg s.c., 60 min after injection): 6 ± 3 % MPE
Antinociceptive response, tail-flick test (ICR mice; 0.5 mg/kg s.c., 120 min after injection): 7 ± 3 % MPE
Effect on acute thermal antinociception, tail-flick test (in words) (ICR mice; 0.001-0.5 mg/kg s.c., 5-120 min, Dunnett's post hoc): no significant effects of dose at any of the observed time points
Effect on acute thermal antinociception, hot plate test (in words) (C57BL/6J mice): no significant effect of 5IA on acute thermal antinociception in the hot plate or tail-flick test
